ChEMBL document CHEMBL4007477, “Novel 2-phenyl-4,5,6,7-tetrahydro[b]benzothiophene analogues as selective COX-2 inhibitors: Design, synthesis, anti-inflammatory evaluation, and molecular docking studies” (Bioorg Med Chem Lett, 2017)

How the values were obtained:
[1] = target: T1, COX1 (Prostaglandin G/H synthase 1) (Ovis aries, UniProt P05979); test: Inhibition of ovine COX1 at 60 uM using arachidonic acid as substrate preincubated for 5 mins followed by substrate addition measured after 2 mins by ADHP probe-based fluorescence assay relative to control; conditions: sheep, ovine COX1 enzyme
T1 sequence (P05979 whole entry): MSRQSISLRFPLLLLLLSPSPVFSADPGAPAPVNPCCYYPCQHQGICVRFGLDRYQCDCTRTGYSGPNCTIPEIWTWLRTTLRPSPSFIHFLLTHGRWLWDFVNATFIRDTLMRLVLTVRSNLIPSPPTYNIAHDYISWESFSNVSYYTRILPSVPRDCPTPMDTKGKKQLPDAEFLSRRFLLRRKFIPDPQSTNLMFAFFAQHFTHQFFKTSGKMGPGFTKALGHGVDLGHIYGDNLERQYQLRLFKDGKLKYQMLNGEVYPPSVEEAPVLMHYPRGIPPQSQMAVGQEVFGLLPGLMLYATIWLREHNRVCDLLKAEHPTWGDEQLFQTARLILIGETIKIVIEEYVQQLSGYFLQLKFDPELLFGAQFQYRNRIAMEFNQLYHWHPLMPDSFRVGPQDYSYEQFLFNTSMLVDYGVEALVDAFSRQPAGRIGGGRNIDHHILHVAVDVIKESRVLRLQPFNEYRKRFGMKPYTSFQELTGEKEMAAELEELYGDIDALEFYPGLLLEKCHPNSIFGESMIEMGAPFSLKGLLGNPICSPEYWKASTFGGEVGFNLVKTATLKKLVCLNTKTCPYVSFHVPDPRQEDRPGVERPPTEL

[2] = target: T2, Prostaglandin G/H synthase 2 (Homo sapiens) (UniProt P35354); conditions: at 60 µM
T2 sequence (whole entry): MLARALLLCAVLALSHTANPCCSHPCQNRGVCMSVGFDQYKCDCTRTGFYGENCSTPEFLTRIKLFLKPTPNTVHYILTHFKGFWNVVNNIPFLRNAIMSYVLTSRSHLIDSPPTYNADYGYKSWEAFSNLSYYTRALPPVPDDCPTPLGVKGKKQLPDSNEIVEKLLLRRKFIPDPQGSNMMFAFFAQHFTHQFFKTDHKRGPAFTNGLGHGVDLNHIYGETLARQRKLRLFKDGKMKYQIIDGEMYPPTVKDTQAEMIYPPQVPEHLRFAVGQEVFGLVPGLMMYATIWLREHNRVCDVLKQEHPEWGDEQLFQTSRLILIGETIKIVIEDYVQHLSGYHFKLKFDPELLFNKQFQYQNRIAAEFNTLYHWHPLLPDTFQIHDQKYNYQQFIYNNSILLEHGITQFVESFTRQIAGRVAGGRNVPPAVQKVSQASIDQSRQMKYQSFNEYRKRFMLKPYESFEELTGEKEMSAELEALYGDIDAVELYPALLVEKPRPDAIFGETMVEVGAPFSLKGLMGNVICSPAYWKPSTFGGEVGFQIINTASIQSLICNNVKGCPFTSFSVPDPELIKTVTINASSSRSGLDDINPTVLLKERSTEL

Rattus norvegicus [3] = test: Antiinflammatory activity in carrageenan-induced Wistar rat paw edema model assessed as rise in paw volume at 150 ug/kg administered 1 hr followed by carrageenan challenge measured at 360 mins by plethysmometer (reference value: 49.3%); assay type: functional
Rattus norvegicus [4] = test: Antiinflammatory activity in carrageenan-induced Wistar rat paw edema model assessed as rise in paw volume at 150 ug/kg administered 1 hr followed by carrageenan challenge measured at 180 mins by plethysmometer (reference value: 60.1%); assay type: functional
Rattus norvegicus [5] = test: Antiinflammatory activity in carrageenan-induced Wistar rat paw edema model assessed as rise in paw volume at 150 ug/kg administered 1 hr followed by carrageenan challenge measured at 30 mins by plethysmometer (reference value: 49.5%); assay type: functional
Rattus norvegicus [6] = test: Antiinflammatory activity in carrageenan-induced Wistar rat paw edema model assessed as rise in paw volume at 150 ug/kg administered 1 hr followed by carrageenan challenge measured at 60 mins by plethysmometer (reference value: 52.8%); assay type: functional
[7] = target: T3, Prostaglandin G/H synthase 1 (Ovis aries, UniProt P05979); test: Inhibition of ovine COX1 using arachidonic acid as substrate preincubated for 5 mins followed by substrate addition measured after 2 mins by ADHP probe-based fluorescence assay
T3 sequence (P05979 whole entry): T1 sequence (P05979 whole entry)

[8] = Selectivity index, ratio of IC50 for ovine COX1 to IC50 for human recombinant COX2
Outline: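 Selectivity index computed as COX-1 IC₅₀ / COX-2 IC₅₀, using ovine COX-1 and human recombinant COX-2. Each IC₅₀ is a mean of two determinations.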

[9] = target: T4, Prostaglandin G/H synthase 2 (Homo sapiens, UniProt P35354); test: Inhibition of human recombinant COX2 using arachidonic acid as substrate preincubated for 5 mins followed by substrate addition measured after 2 mins by ADHP probe-based fluorescence assay
T4 sequence (P35354 whole entry): T2 sequence (whole entry)

[10] = Cytotoxicity against mouse RAW264.7 cells assessed as cell viability at 80 uM after 24 hrs by MTT assay relative to control; assay type: cell-based; conditions: read-out: Activity
Outline: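 MTT viability in RAW 264.7 cells after 24 h exposure to 5, 10, 20, 40, 80 and 160 µM compound.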

Row | inhibition at 2 min, 60 µM [1] [%] | inhibition [2] [%] | IC50 [7] [µM] | IC50 [9] [nM] | Compound | Activity (Rattus norvegicus [3]) [%] | Activity (Rattus norvegicus [4]) [%] | Activity (Rattus norvegicus [5]) [%] | Activity (Rattus norvegicus [6]) [%] | Ratio IC50 [8] | viability at 24 h, 80 µM [10] [%]
1 | 68.9 | 56.5 |  |  | COC(=O)c1ccc(OC(=O)c2c(-c3ccccc3)sc3c2CCCC3)cc1 |  |  |  |  |  | 
2 | 76 | 83.7 |  |  | N#Cc1ccc(OC(=O)c2c(-c3ccccc3)sc3c2CCCC3)cc1 | 28.5 | 21.4 | 13.6 | 22 |  | 
3 | 36.8 | 75.7 | 68.8 | 1400 | CC(=O)Nc1ccc(OC(=O)c2c(-c3ccccc3)sc3c2CCCC3)cc1 | 37 | 27 | 10.6 | 30.2 | 48.8 | 41.3
4 | 47.1 | 97.6 | 61.2 | 330 | O=C(Oc1ccccc1)c1c(-c2ccccc2)sc2c1CCCC2 | 37 | 27 | 10.6 | 30.2 | 184 | 50.8
5 | 69.3 | 89.4 | 37 | 670 | NS(=O)(=O)c1ccc(OC(=O)c2c(-c3ccccc3)sc3c2CCCC3)cc1 | 31.3 | 21.1 | 21.4 | 21.6 | 54.7 | 83.7
6 | 7.81 | 15 |  |  | COC(=O)Cc1ccc(OC(=O)c2c(-c3ccccc3)sc3c2CCCC3)cc1 |  |  |  |  |  | 
7 | 88.3 | 32.3 |  |  | Nc1ccc(OC(=O)c2c(-c3ccccc3)sc3c2CCCC3)cc1 | 39.9 | 44.9 | 29 | 33.1 |  | 
8 | 10.3 | 8.04 |  |  | CC(=O)c1ccc(OC(=O)c2c(-c3ccccc3)sc3c2CCCC3)cc1 | 54.2 | 55.2 | 24.7 | 37.1 |  | 
9 | 19.3 | 16.5 |  |  | O=C(Oc1ccc([N+](=O)[O-])cc1)c1c(-c2ccccc2)sc2c1CCCC2 |  |  |  |  |  | 

The next lines start with the molecule.

Row | Compound | inhibition at 2 min, 60 µM [1] [%] | inhibition [2] [%] | IC50 [7] [µM] | IC50 [9] [nM] | Activity (Rattus norvegicus [3]) [%] | Activity (Rattus norvegicus [4]) [%] | Activity (Rattus norvegicus [5]) [%] | Activity (Rattus norvegicus [6]) [%] | Ratio IC50 [8] | viability at 24 h, 80 µM [10] [%]
10 | O=C(Oc1ccc(Cl)cc1)c1c(-c2ccccc2)sc2c1CCCC2 | 72.4 | 36.8 |  |  |  |  |  |  |  | 
11 | Cc1ccc(-c2cc(C(F)(F)F)nn2-c2ccc(S(N)(=O)=O)cc2)cc1 [CELECOXIB] |  |  |  |  | 26.6 | 19.7 | 5.8 | 16.2 |  | 33.9
12 | CC(C)(C)c1ccc(OC(=O)c2c(-c3ccccc3)sc3c2CCCC3)cc1 | 8.1 | 3.1 |  |  |  |  |  |  |  | 
13 | NC(=O)Cc1ccc(OC(=O)c2c(-c3ccccc3)sc3c2CCCC3)cc1 | 1.43 | 38.3 |  |  |  |  |  |  |  | 
14 | O=C(Oc1ccc(Br)cc1)c1c(-c2ccccc2)sc2c1CCCC2 | 35.5 | 18.5 |  |  |  |  |  |  |  | 
15 | O=Cc1ccc(OC(=O)c2c(-c3ccccc3)sc3c2CCCC3)cc1 | 11.6 | 10.7 |  |  |  |  |  |  |  | 
16 | COc1ccc(OC(=O)c2c(-c3ccccc3)sc3c2CCCC3)cc1 | 10.7 | 41 |  |  |  |  |  |  |  | 
17 | CC(=O)c1cccc(OC(=O)c2c(-c3ccccc3)sc3c2CCCC3)c1 | 73.5 | 93.5 | 29.6 | 310 | 30.3 | 30.5 | 28.9 | 30.8 | 92.7 | 64.5
18 | Cc1ccc(OC(=O)c2c(-c3ccccc3)sc3c2CCCC3)cc1 | 64 | 47.2 |  |  |  |  |  |  |  | 
